Data from ChEMBL document CHEMBL1629563, “Pharmacokinetic and safety evaluation of BILR 355, a second-generation nonnucleoside reverse transcriptase inhibitor, in healthy volunteers” (Antimicrob Agents Chemother, 2008).

Tests used:
Homo sapiens [1] = test: Toxicity in healthy human assessed as occurrence of vomiting at 75 mg, po administered as single dose relative to control; format: organism-based; conditions: in vivo
Homo sapiens [2] = test: Toxicity in healthy human assessed as occurrence of increase in alanine aminotransferase level at 1 mg, po administered as single dose relative to control; format: organism-based; conditions: in vivo
Homo sapiens [3] = test: Toxicity in healthy human assessed as occurrence of maculopapular rash at 1 mg, po administered as single dose relative to control; format: organism-based; conditions: in vivo
Homo sapiens [4] = test: Toxicity in healthy human assessed as occurrence of neurological eyelid disorder at 100 mg, po administered as single dose relative to control; format: organism-based; conditions: in vivo
[5] = Apparent oral clearance in healthy human at 25 mg, po administered as single dose coadministered with 100 mg of ritonavir; format: ADME, organism-based; conditions: in vivo
Summary of the method: (§1)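 Healthy male volunteers, fasted. Ritonavir 100 mg given 10 h before and again together with single oral BILR 355 in PEG solution. EDTA plasma sampled predose to 144 h. LC-MS/MS assay after protein precipitation. Noncompartmental analysis, AUC by linear up/log down trapezoidal rule; Vss = CL/F·(MRTp.o. − 1/Ka).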

[6] = Apparent oral clearance in healthy human at 87.5 mg, po administered as single dose coadministered with 100 mg of ritonavir; format: ADME, organism-based; conditions: in vivo; summary of the method: as §1
[7] = Apparent volume of distribution in terminal phase in healthy human at 12.5 mg, po administered as single dose coadministered with 100 mg of ritonavir; format: ADME, organism-based; conditions: in vivo, read-out: Vz/F
Summary of the method: (§2)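 Healthy male volunteers, fasted overnight, got one oral dose of BILR 355 in PEG solution with 200 ml water. Ritonavir 100 mg was given 10 h before and again with the dose. Plasma was sampled (EDTA) from predose to 144 h and assayed by validated LC-MS/MS. Cmax and Vz/F came from noncompartmental analysis. Vss/F = CL/F·(MRTp.o. − 1/Ka), with Ka from compartmental modelling.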

[8] = Apparent volume of distribution at steady state in healthy human at 37.5 mg, po administered as single dose coadministered with 100 mg of ritonavir; format: ADME, organism-based; conditions: in vivo, read-out: Vss/F; summary of the method: as §2
[9] = Renal clearance in healthy human at 87.5 mg, po administered as single dose coadministered with 100 mg of ritonavir by high-pressure liquid chromatography-tandem mass spectrometry/mass spectrometry method; format: ADME, organism-based, Kidney; conditions: in vivo, read-out: CL_renal (converted)
Summary of the method: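 Healthy male volunteers, fasted overnight, got one oral dose in PEG solution with 200 ml water. Ritonavir 100 mg was given 10 h before and again with the dose. Urine was collected quantitatively over 0–6, 6–24 and 24–72 h and stored at −20°C, then assayed by validated HPLC-MS/MS. CLR = amount excreted unchanged over an interval / plasma AUC over the same interval.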

[10] = Drug excretion in healthy human urine assessed as unchanged drug at 5 mg, po administered as single dose coadministered with 100 mg of ritonavir by high-pressure liquid chromatography-tandem mass spectrometry/mass spectrometry method; format: ADME, organism-based; conditions: read-out: Drug uptake
Summary of the method: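 Ritonavir 100 mg was given 10 h before and with one oral dose of BILR 355 in PEG solution. Urine was collected by weight as predose blank, then 0-6, 6-24 and 24-72 h, stored at −20°C and assayed by LC-MS/MS. fe = unchanged drug excreted (Ae) as a percentage of dose. Line 50: high-fat breakfast 30 min before dosing.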

Homo sapiens [11] = test: Toxicity in healthy human assessed as occurrence of frequent bowel movements at 100 mg, po administered as single dose relative to control; format: organism-based; conditions: in vivo
Homo sapiens [12] = test: Toxicity in healthy human assessed as occurrence of aphthous stomatitis at 100 mg, po administered as single dose; format: organism-based; conditions: in vivo
Homo sapiens [13] = test: Toxicity in healthy human assessed as occurrence of diarrhea at 87.5 mg, po administered as single dose coadministered with 100 mg of ritonavir; format: organism-based; conditions: in vivo
[14] = AUC (0 to infinity) in healthy human at 25 mg, po administered as single dose; format: ADME, organism-based; parameters: dose 25 mg, route oral, time infinity; conditions: plasma
Summary of the method: (§3)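 Healthy male volunteers, six active plus two placebo per dose group, single oral dose in PEG solution with 200 ml water after overnight fast; breakfast 60 to 90 min post-dose. EDTA plasma sampled predose to 144 h. Assayed by validated LC-MS/MS after protein precipitation. Noncompartmental analysis, AUC by linear up/log down trapezoidal rule; Vss = CL/F·(MRTp.o. − 1/Ka).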

Homo sapiens [15] = test: Ratio of half life in human at 50 mg, po in presence of 100 mg of ritonavir to half life in human at 50 mg, po; format: ADME, organism-based; conditions: in vivo
Homo sapiens [16] = test: Toxicity in healthy human assessed as occurrence of abdominal pain at 75 mg, po administered as single dose relative to control; format: organism-based, Abdomen; conditions: in vivo
[17] = Apparent volume of distribution at steady state in healthy human at 100 mg, po administered as single dose; format: ADME, organism-based; conditions: in vivo, read-out: Vss/F; summary of the method: as §3
[18] = Drug excretion in healthy human urine assessed as unchanged drug at 5 mg, po administered as single dose by high-pressure liquid chromatography-tandem mass spectrometry/mass spectrometry method; format: ADME, organism-based; conditions: read-out: Drug uptake
Summary of the method: (§4)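 Urine was collected by weight after one oral dose of BILR 355 in PEG solution in fasted healthy males. Intervals were predose blank, 0-6, 6-24 and 24-72 h, with the bladder voided before each. Aliquots were stored at −20°C and assayed by LC-MS/MS. fe = amount of unchanged drug excreted (Ae) as a percentage of the administered dose.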

[19] = Drug excretion in healthy human urine assessed as unchanged drug at 75 mg, po administered as single dose by high-pressure liquid chromatography-tandem mass spectrometry/mass spectrometry method; format: ADME, organism-based; conditions: read-out: Drug uptake; summary of the method: as §4
[20] = AUC (0 to infinity) in healthy human at 62.5 mg, po administered as single dose coadministered with 100 mg of ritonavir; format: ADME, organism-based; parameters: dose 62.5 mg, time infinity, route oral; conditions: plasma; summary of the method: as §1
[21] = AUC (0 to infinity) in high fat fed healthy human at 50 mg, po administered as single dose coadministered with 100 mg of ritonavir; format: ADME, organism-based; parameters: dose 50 mg, time infinity, route oral; conditions: plasma
Summary of the method: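 Fed cohort of 6 healthy men given an FDA-type high-fat breakfast (about 150, 250 and 500 to 600 cal from protein, carbohydrate and fat) 30 min before dosing. Ritonavir 100 mg given 10 h earlier and again with the single oral dose in PEG solution. Plasma sampled to 144 h, LC-MS/MS, noncompartmental analysis.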

[22] = AUC (0 to last) in healthy human at 62.5 mg, po administered as single dose coadministered with 100 mg of ritonavir; format: ADME, organism-based; parameters: dose 62.5 mg, time 0 - last, route oral; conditions: plasma; summary of the method: as §1
[23] = Cmax in healthy human at 25 mg, po administered as single dose coadministered with 100 mg of ritonavir by high-pressure liquid chromatography-tandem mass spectrometry/mass spectrometry method; format: ADME, organism-based; parameters: dose 25 mg, route oral; conditions: in vivo; summary of the method: as §2
[24] = Cmax in healthy human at 62.5 mg, po administered as single dose coadministered with 100 mg of ritonavir by high-pressure liquid chromatography-tandem mass spectrometry/mass spectrometry method; format: ADME, organism-based; parameters: dose 62.5 mg, route oral; conditions: in vivo; summary of the method: as §2
[25] = Half life in healthy human at 12.5 mg, po administered as single dose coadministered with 100 mg of ritonavir; format: ADME, organism-based; conditions: in vivo
[26] = Half life in healthy human at 25 mg, po administered as single dose coadministered with 100 mg of ritonavir; format: ADME, organism-based; conditions: in vivo
Homo sapiens [27] = test: Toxicity in healthy human assessed as occurrence of fatigue at 75 mg, po administered as single dose relative to control; format: organism-based; conditions: in vivo
Homo sapiens [28] = test: Toxicity in healthy human assessed as occurrence of headache at 75 mg, po administered as single dose relative to control; format: organism-based; conditions: in vivo

CL/F [5]: 98 mL/min
CL/F [6]: 138 mL/min
Vd/F [7]: 149 L
Vd/F [8]: 105 L
CL renal [9]: 8.2 mL/min
dose excreted [10]: 4.78%
AUC(0-inf) [14]: 142 ng·h/mL
Ratio (Homo sapiens [15]): 4.6
Vd/F [17]: 163 L
dose excreted [18]: 0.172%
dose excreted [19]: 0.602%
AUC(0-inf) [20]: 7630 ng·h/mL
AUC(0-inf) [21]: 8300 ng·h/mL
AUC(0-t) [22]: 7480 ng·h/mL
Cmax [23]: 226 ng/mL
Cmax [24]: 653 ng/mL
half-life [25]: 15.9 h
half-life [26]: 11.5 h
SMILES: CCN1c2ncc(CCOc3cc[n+]([O-])c4ccccc34)cc2C(=O)N(C)c2cccnc21 [BILR 355]
Activity (Homo sapiens [1]): 0%
Activity (Homo sapiens [2]): 0%
Activity (Homo sapiens [3]): 0%
Activity (Homo sapiens [4]): 0%
Activity (Homo sapiens [11]): 0%
Activity (Homo sapiens [12]): 0%
Activity (Homo sapiens [13]): 16.7%
Activity (Homo sapiens [16]): 16.7%
Activity (Homo sapiens [27]): 16.7%
Activity (Homo sapiens [28]): 0%
